Data set [1] has as its system Dermatophagoides farinae. Put plainly: Acaricidal activity against 7 to 10 day-old Dermatophagoides farinae adult after 24 hr by microscopy. It counts as functional. The essentials:
(§1)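 Mites exposed by direct contact in a lidded container, held at 25 ± 1 °C, 75% relative humidity, in darkness. Mortality scored 24 h after treatment under a binocular microscope (20×). Untreated controls run alongside. Three replicates per treatment. LD50 derived by probit analysis.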

The subject of data set [2] is Dermatophagoides pteronyssinus. Put plainly: Acaricidal activity against 7 to 10 day-old Dermatophagoides pteronyssinus adult after 24 hr by microscopy. The class given is functional. The procedure, abridged:
as §1

The test system of data set [3] is Dermatophagoides pteronyssinus. Put plainly: Ratio of benzyl benzoate LD50 to compound LD50 for 7 to 10 day-old Dermatophagoides pteronyssinus adult after 24 hr by microscopy. It counts as functional.
For data set [4], the system named is Dermatophagoides farinae. In words: Ratio of benzyl benzoate LD50 to compound LD50 for 7 to 10 day-old Dermatophagoides farinae adult after 24 hr by microscopy. The class given is functional.
Data set [5] can be described thus: Acute toxicity in po dosed Rattus norvegicus (rat). The class given is organism-based. The following applies: in vivo.

As to `COc1ccc(C=O)cc1`, the LD50 in the data set with Dermatophagoides farinae [1] stood at 11.3 mg/m2; in data set [2], 10.1 mg/m2. For the same compound, the Ratio was determined as 6.7 in data set [3] and 7.9 in the data set on Dermatophagoides farinae [4].

On to `CC1(C)C(=O)[C@@]2(C)CCC1C2` [(+)-FENCHONE], for which the LD50 in the data set on Dermatophagoides farinae [1] is recorded as 38.9 mg/m2; in data set [2], 43.2 mg/m2. The Ratio in data set [3] amounted to 1.6; with Dermatophagoides farinae [4] it was 2.3.

With `CC1(C)C(=O)[C@]2(C)CCC1C2` [(-)-FENCHONE], the figures for the LD50 (with Dermatophagoides farinae [1]; in data set [2]) were 41.8 mg/m2 and 48.7 mg/m2, respectively. The Ratio is recorded as 1.4 in data set [3] and 2.1 in the data set with Dermatophagoides farinae [4].

Consider `O=C(OCc1ccccc1)c1ccccc1` [BENZYL BENZOATE], for which the results for the LD50 (with Dermatophagoides farinae [1]; in data set [2]) were 89.2 mg/m2 and 67.5 mg/m2, respectively.

As for `C=CCc1ccc(OC)cc1` [ESTRAGOLE], the LD50 in the data set on Dermatophagoides farinae [1] is given as 413.3 mg/m2; in data set [2] it was 389.9 mg/m2. Also, the Ratio (in data set [3]; in the data set on Dermatophagoides farinae [4]) was 0.2 in each case.

With `CC12CCC(C1)C(C)(C)C2=O` (centres undefined) [FENCHONE], in data set [5], the LD50 amounted to 6160 mg/kg.

Source of the values: ChEMBL document CHEMBL3045934, “Acaricidal activity of constituents identified in Foeniculum vulgare fruit oil against Dermatophagoides spp. (Acari: Pyroglyphidae)” (J Agric Food Chem, 2004).
